Series [1] is described as follows: Toxicity against Brine shrimp nauplii after 24 hrs. The class given is organism-based. The following applies: artemia salina, in vivo; read-out: ED50. A digest of the protocol:
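Artemia salina nauplii hatched 38 h in sterile brine (sea salt 38 g/L, pH 8.5) under aeration; 10 nauplii per vial exposed to graded compound concentrations in 5 mL final volume, 37 °C, 24 h under incandescent light. Survivors counted; percent lethality versus vehicle-treated controls; ED50 from probit analysis; podophyllotoxin positive control.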

Another series deals with Bacillus subtilis. Nature of the series: Antibacterial activity against Bacillus subtilis NCIM 2063 after 24 hrs by agar well diffusion assay. The class given is functional. As to conditions: NCIM 2063, 24 h. A digest of the protocol:
(§1)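 Agar well diffusion per NCCLS; NCIM standard strains. Nutrient agar seeded with 0.1 mL bacterial suspension in sterile 0.85% saline at 10⁵ CFU/mL. Plates in triplicate, 37 0.5 °C, 24 h. MIC taken as lowest concentration giving complete growth inhibition.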
A general note: Agar diffusion results depend on both activity and mobility in agar.

For a further series, the system named is Staphylococcus aureus. Put plainly: Antibacterial activity against Staphylococcus aureus NCIM 2079 after 24 hrs by agar well diffusion assay. The class given is functional. As to conditions: NCIM 2079, 24 h. In outline: as §1
In another series the test system is Micrococcus luteus. Nature of the series: Antibacterial activity against Micrococcus luteus NCIM 2155 after 24 hrs by agar well diffusion assay. The class given is functional. As to conditions: NCIM 2155, 24 h. A digest of the protocol:
as §1

Another series deals with Pseudomonas aeruginosa. Put plainly: Antibacterial activity against Pseudomonas aeruginosa NCIM 2036 after 24 hrs by agar well diffusion assay. Type of series: functional. As to conditions: NCIM 2036, 24 h. In outline:
as §1

In the next series the test system is Klebsiella pneumoniae. Put plainly: Antibacterial activity against Klebsiella pneumoniae NCIM 5082 after 24 hrs by agar well diffusion assay. The class given is functional. As to conditions: NCIM 5082, 24 h. In outline: as §1
For another series, the system named is Escherichia coli. Nature of the series: Antibacterial activity against Escherichia coli NCIM 2065 after 24 hrs by agar well diffusion assay. The class given is functional. The following applies: NCIM 2065, 24 h. A digest of the protocol:
as §1

Another series relates to Proteus vulgaris. Put plainly: Antibacterial activity against Proteus vulgaris NCIM 2813 after 24 hrs by agar well diffusion assay. The class given is functional. The following applies: NCIM 2813, 24 h. A digest of the protocol:
as §1

Another series concerns Candida albicans. Put plainly: Antifungal activity against Candida albicans NCIM 3102 after 48 hrs by agar well diffusion assay. The class given is functional. As to conditions: NCIM 3102, 48 h. In outline:
(§2)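 Fungal spore suspensions in sterile distilled water set to final 10⁶ CFU/mL; 0.1 mL spread on Potato-Dextrose-Agar. NCCLS agar well diffusion with NCIM standard strains: 6 mm wells given 0.1 mL compound diluted in 1% DMSO, final 16 to 512 µg/mL. Triplicate plates held 48 h at 28 0.2 °C. MIC is lowest concentration fully inhibiting growth.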

In another series the test system is Aspergillus niger. Put plainly: Antifungal activity against Aspergillus niger NCIM 548 after 48 hrs by agar well diffusion assay. Type of series: functional. The following applies: NCIM 548, 48 h. A digest of the protocol: as §2
The test system of another series is Aspergillus oryzae. Nature of the series: Antifungal activity against Aspergillus oryzae NCIM 643 after 48 hrs by agar well diffusion assay. Type of series: functional. As to conditions: NCIM 643, 48 h. A digest of the protocol: as §2
For a further series, the system named is Penicillium chrysogenum. Nature of the series: Antifungal activity against Penicillium chrysogenum NCIM 738 after 48 hrs by agar well diffusion assay. Type of series: functional. The following applies: NCIM 738, 48 h. In outline:
as §2

A further series relates to Bacillus pumilus. Nature of the series: Antibacterial activity against Bacillus pumilus NCIM 2327 after 24 hrs by agar well diffusion assay. As to conditions: NCIM 2327, 24 h.

Values after ≈ are worked out from the molar mass of the structure shown.

In the case of `Cc1ccc(S(=O)(=O)NC(=O)Nc2ccccc2C(=O)/C=C/c2cccc(Br)c2)cc1`, the LC50 at 24 h in [1] worked out at 4.02 µg/mL (≈ 8.05 µM). For the same compound, the MIC (commonly the smallest concentration in the dilution series that meets the test's criterion for growth inhibition) against Bacillus subtilis worked out at 16 µg/mL (≈ 32 µM); against Staphylococcus aureus, 64 µg/mL (≈ 128 µM); against Micrococcus luteus it was 16 µg/mL (≈ 32 µM); against Pseudomonas aeruginosa, 32 µg/mL (≈ 64.1 µM); in the series with Klebsiella pneumoniae, 128 µg/mL (≈ 256 µM); against Escherichia coli it was 16 µg/mL (≈ 32 µM). Besides, the MIC in the series with Proteus vulgaris worked out at 16 µg/mL (≈ 32 µM); against Candida albicans, 128 µg/mL (≈ 256 µM); against Aspergillus niger it was 64 µg/mL (≈ 128 µM); with Aspergillus oryzae, 128 µg/mL (≈ 256 µM); in the series with Penicillium chrysogenum it was 128 µg/mL (≈ 256 µM); in the series on Bacillus pumilus, 16 µg/mL (≈ 32 µM).

`C=CCOc1ccc(/C=C/C(=O)c2ccccc2NC(=O)NS(=O)(=O)c2ccc(C)cc2)cc1`: the LC50 at 24 h in [1] stood at 6.11 µg/mL (≈ 12.8 µM). The MIC against Bacillus subtilis worked out at 32 µg/mL (≈ 67.1 µM); in the series with Staphylococcus aureus it was 16 µg/mL (≈ 33.6 µM); in the series with Micrococcus luteus it was 32 µg/mL (≈ 67.1 µM); with Pseudomonas aeruginosa, 16 µg/mL (≈ 33.6 µM); in the series on Klebsiella pneumoniae, 16 µg/mL (≈ 33.6 µM); against Escherichia coli, 32 µg/mL (≈ 67.1 µM). Further, the minimum inhibitory concentration (MIC) against Proteus vulgaris, against Candida albicans, in the series with Aspergillus niger, with Aspergillus oryzae, in the series on Penicillium chrysogenum and with Bacillus pumilus was 16 µg/mL (≈ 33.6 µM) each time.

As for `Cc1ccc(S(=O)(=O)NC(=O)Nc2ccccc2C(=O)/C=C/C=C/c2ccccc2)cc1`, the LC50 at 24 h in series [1] is 18.2 µg/mL (≈ 40.8 µM). The MIC was 128 µg/mL (≈ 287 µM) in the series with Bacillus subtilis; 128 µg/mL (≈ 287 µM) against Staphylococcus aureus; 256 µg/mL (≈ 573 µM) in the series with Micrococcus luteus; 128 µg/mL (≈ 287 µM) with Pseudomonas aeruginosa; 256 µg/mL (≈ 573 µM) in the series with Klebsiella pneumoniae; 128 µg/mL (≈ 287 µM) with Escherichia coli. For the same compound, the MIC with Proteus vulgaris amounted to 256 µg/mL (≈ 573 µM); in the series with Candida albicans, 256 µg/mL (≈ 573 µM); in the series with Aspergillus niger, 256 µg/mL (≈ 573 µM); in the series on Aspergillus oryzae, 256 µg/mL (≈ 573 µM); against Penicillium chrysogenum, 256 µg/mL (≈ 573 µM); against Bacillus pumilus, 128 µg/mL (≈ 287 µM).

In the case of `Cc1ccc(S(=O)(=O)NC(=O)Nc2ccccc2C(=O)/C=C/c2ccc[nH]2)cc1`, the LC50 at 24 h in [1] was found to be 32.1 µg/mL (≈ 78.4 µM). Besides, the MIC in the series with Bacillus subtilis was 256 µg/mL (≈ 625 µM); against Staphylococcus aureus, 128 µg/mL (≈ 313 µM); with Micrococcus luteus it was 256 µg/mL (≈ 625 µM); in the series with Pseudomonas aeruginosa, 256 µg/mL (≈ 625 µM); in the series with Klebsiella pneumoniae, 256 µg/mL (≈ 625 µM); in the series with Escherichia coli, 128 µg/mL (≈ 313 µM). In addition, the MIC against Proteus vulgaris stood at 256 µg/mL (≈ 625 µM); in the series on Candida albicans, 256 µg/mL (≈ 625 µM); against Aspergillus niger it was 256 µg/mL (≈ 625 µM); with Aspergillus oryzae, 256 µg/mL (≈ 625 µM); in the series on Penicillium chrysogenum, 256 µg/mL (≈ 625 µM); in the series on Bacillus pumilus, 128 µg/mL (≈ 313 µM).

In the case of `Cc1ccc(S(=O)(=O)NC(=O)Nc2ccccc2C(=O)/C=C/c2cccnc2)cc1`, the LC50 at 24 h in series [1] is 14.1 µg/mL (≈ 33.4 µM). Also, the MIC in the series on Bacillus subtilis, against Staphylococcus aureus, with Micrococcus luteus, with Pseudomonas aeruginosa, against Klebsiella pneumoniae and with Escherichia coli was 128 µg/mL (≈ 304 µM) throughout. The MIC in the series with Proteus vulgaris, with Candida albicans, against Aspergillus niger, against Aspergillus oryzae, with Penicillium chrysogenum and with Bacillus pumilus was 128 µg/mL (≈ 304 µM) in each case.

Consider `Cc1ccc(S(=O)(=O)NC(=O)Nc2ccccc2C(=O)/C=C/c2ccncc2)cc1`, for which the LC50 at 24 h in [1] was determined as 16.8 µg/mL (≈ 39.9 µM). Besides, the MIC in the series with Bacillus subtilis was determined as 128 µg/mL (≈ 304 µM); with Staphylococcus aureus it was 64 µg/mL (≈ 152 µM); against Micrococcus luteus it was 64 µg/mL (≈ 152 µM); in the series on Pseudomonas aeruginosa, 128 µg/mL (≈ 304 µM); in the series with Klebsiella pneumoniae, 64 µg/mL (≈ 152 µM); in the series with Escherichia coli, 64 µg/mL (≈ 152 µM). The MIC against Proteus vulgaris, against Candida albicans, with Aspergillus niger, in the series with Aspergillus oryzae, against Penicillium chrysogenum and with Bacillus pumilus was 64 µg/mL (≈ 152 µM) each time.

Consider `Cc1ccc(S(=O)(=O)NC(=O)Nc2ccccc2C(=O)/C=C/c2c3ccccc3cc3ccccc23)cc1`, for which the LC50 at 24 h in series [1] is 44.3 µg/mL (≈ 85.1 µM). In addition, the MIC against Bacillus subtilis, in the series with Staphylococcus aureus, with Micrococcus luteus, against Pseudomonas aeruginosa, in the series on Klebsiella pneumoniae and against Escherichia coli was 512 µg/mL (≈ 983 µM) each time. Besides, the MIC in the series on Proteus vulgaris, with Candida albicans, against Aspergillus niger, against Aspergillus oryzae, in the series with Penicillium chrysogenum and in the series with Bacillus pumilus was 512 µg/mL (≈ 983 µM) throughout.

The record behind these values is ChEMBL document CHEMBL1938268, “Synthesis, characterization and in vitro biological evaluation of some novel diarylsulfonylureas as potential cytotoxic and antimicrobial agents” (Bioorg Med Chem Lett, 2012).
